# Laboratory results from ChEMBL document CHEMBL1909618, “Non-steroidal dissociated glucocorticoid agonists: indoles as A-ring mimetics and function-regulating pharmacophores” (Bioorg Med Chem Lett, 2011).
# The source made the active and inactive calls. The rule behind the calls is not given here.
# Legend:
# Mus musculus [1] = test: Antiinflammatory activity in mouse plasma assessed as inhibition of LPS-induced TNFalpha production at 10 mg/kg, po administered 1 hr before LPS challenge measured after 1 hr; type: functional
# Summary of the method: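 Mice received compound orally in Cremophor RH 1 h before LPS challenge. Plasma TNF-α was measured 1 h after challenge. n = 8 per group; doses were 3 and 10 mg/kg.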
# Mus musculus [2] = test: Antiarthritic activity in B10.R3 mouse collagen-induced arthritis model assessed as AUC of disease progression inhibition at 30 mg/kg, po qd for 5 weeks; type: functional; conditions: B10.R3, 840 h
# Summary of the method: (§1)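 B10.RIII mice immunized with porcine type II collagen plus complete Freund's adjuvant were enrolled at the first signs of arthritis. They were dosed orally once daily for 5 weeks; vehicle was 30% Cremophor RH. All four paws were scored 1–4 (maximum 16 per animal). Disease-score AUCs from 10 mice per group were compared with vehicle by Mann–Whitney test.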
# Mus musculus [3] = test: Toxicity in B10.R3 mouse collagen-induced arthritis model assessed as change in body weight at 3 mg/kg, po qd for 5 weeks relative to control; type: organism-based; design: dose 3 mg/kg, route oral; conditions: in vivo, 840 h
# Mus musculus [4] = test: Toxicity in B10.R3 mouse collagen-induced arthritis model assessed as change in body weight at 30 mg/kg, po qd for 5 weeks relative to control; type: organism-based; design: dose 30 mg/kg, route oral; conditions: in vivo, 840 h
# Mus musculus [5] = test: Toxicity in B10.R3 mouse collagen-induced arthritis model assessed as change in body fat level at 3 mg/kg, po qd for 5 weeks relative to control; type: organism-based; design: dose 3 mg/kg, route oral; conditions: in vivo, 840 h
# Summary of the method: (§2)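 Arthritic B10.RIII CIA mice were dosed orally once daily for 5 weeks. At day 35 they were anesthetized with ketamine (50 mg/kg) and xylazine (15 mg/kg). Body fat was assessed by whole-body density scan. Serum triglycerides were measured by enzymatic kit (Wako L-Type TG-H) and free fatty acids by NEFA-C. Results are expressed as % change versus vehicle and compared by t-test.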
# Mus musculus [6] = test: Toxicity in B10.R3 mouse collagen-induced arthritis model assessed as change in body fat level at 30 mg/kg, po qd for 5 weeks relative to control; type: organism-based; design: dose 30 mg/kg, route oral; conditions: in vivo, 840 h; summary of the method: as §2
# Mus musculus [7] = test: Toxicity in B10.R3 mouse collagen-induced arthritis model assessed as change in serum triglyceride level at 3 mg/kg, po qd for 5 weeks relative to control; type: organism-based; design: dose 3 mg/kg, route oral; conditions: in vivo, 840 h; summary of the method: as §2
# Mus musculus [8] = test: Toxicity in B10.R3 mouse collagen-induced arthritis model assessed as change in serum triglyceride level at 30 mg/kg, po qd for 5 weeks relative to control; type: organism-based; design: dose 30 mg/kg, route oral; conditions: in vivo, 840 h; summary of the method: as §2
# Mus musculus [9] = test: Toxicity in B10.R3 mouse collagen-induced arthritis model assessed as change in serum free fatty acids level at 3 mg/kg, po qd for 5 weeks relative to control; type: organism-based; design: dose 3 mg/kg, route oral; conditions: in vivo, 840 h; summary of the method: as §2
# Mus musculus [10] = test: Toxicity in B10.R3 mouse collagen-induced arthritis model assessed as change in serum free fatty acids level at 30 mg/kg, po qd for 5 weeks relative to control; type: organism-based; design: dose 30 mg/kg, route oral; conditions: in vivo, 840 h; summary of the method: as §2
# Mus musculus [11] = test: Toxicity in B10.R3 mouse collagen-induced arthritis model assessed as change in serum insulin level at 3 mg/kg, po qd for 5 weeks by ELISA relative to control; type: organism-based; design: dose 3 mg/kg, route oral; conditions: in vivo, 840 h
# Mus musculus [12] = test: Toxicity in B10.R3 mouse collagen-induced arthritis model assessed as change in serum insulin level at 30 mg/kg, po qd for 5 weeks by ELISA relative to control; type: organism-based; design: dose 30 mg/kg, route oral; conditions: in vivo, 840 h
# Mus musculus [13] = test: Antiarthritic activity in B10.R3 mouse collagen-induced arthritis model assessed as AUC of disease progression inhibition at 10 mg/kg, po qd for 5 weeks; type: functional; conditions: B10.R3, 840 h; summary of the method: as §1
# Mus musculus [14] = organism: Mus musculus; test: animal or person; conditions: B10.R3, po, 840 h, read-out: INH
# Glucocorticoid receptor [15] = biological target: T1, Glucocorticoid receptor (Homo sapiens, UniProt P04150); test: Transactivation activity of glucocorticoid receptor in HFF assessed as induction of aromatase activity by measuring beta-estradiol activity after 18 to 24 hrs by ELISA; conditions: read-out: EC50
# T1 sequence (P04150 whole entry): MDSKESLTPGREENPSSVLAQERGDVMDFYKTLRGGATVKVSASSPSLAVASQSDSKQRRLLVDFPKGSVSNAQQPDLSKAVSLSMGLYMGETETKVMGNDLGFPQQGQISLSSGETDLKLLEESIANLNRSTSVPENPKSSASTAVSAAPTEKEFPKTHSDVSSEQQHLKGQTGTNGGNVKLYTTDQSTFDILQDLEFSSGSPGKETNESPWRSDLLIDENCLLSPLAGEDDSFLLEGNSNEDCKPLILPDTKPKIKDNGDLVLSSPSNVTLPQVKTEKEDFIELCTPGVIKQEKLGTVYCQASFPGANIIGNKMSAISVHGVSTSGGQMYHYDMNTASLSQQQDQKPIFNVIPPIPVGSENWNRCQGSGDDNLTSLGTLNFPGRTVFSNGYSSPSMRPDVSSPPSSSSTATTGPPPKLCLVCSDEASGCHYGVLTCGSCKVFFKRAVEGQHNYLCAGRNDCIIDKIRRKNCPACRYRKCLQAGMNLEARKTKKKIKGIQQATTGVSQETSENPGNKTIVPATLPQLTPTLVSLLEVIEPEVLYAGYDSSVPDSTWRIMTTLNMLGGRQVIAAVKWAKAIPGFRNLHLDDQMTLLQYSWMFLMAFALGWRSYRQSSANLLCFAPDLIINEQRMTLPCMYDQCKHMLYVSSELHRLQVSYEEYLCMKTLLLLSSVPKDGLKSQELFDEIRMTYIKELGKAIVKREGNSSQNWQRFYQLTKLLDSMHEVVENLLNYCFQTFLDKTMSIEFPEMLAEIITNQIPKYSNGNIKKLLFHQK
# [16] = biological target: T2, Glucocorticoid receptor (Homo sapiens) (UniProt P04150); test: Transactivation activity of glucocorticoid receptor in HFF assessed as induction of aromatase activity by measuring beta-estradiol activity after 18 to 24 hrs by ELISA relative to Dexamethasone
# T2 sequence (whole entry): T1 sequence (P04150 whole entry)
# Glucocorticoid receptor [17] = biological target: T1, Glucocorticoid receptor; test: Displacement of tetramethylrhodamine-labeled Dexamethasone from human recombinant glucocorticoid receptor expressed in baculovirus infected insect cells by fluorescence polarization assay
# Progesterone receptor = biological target: T3, Progesterone receptor (Homo sapiens, UniProt P06401); test: Displacement of tetramethylrhodamine-labeled RU-486 from human recombinant progesterone receptor expressed in baculovirus infected insect cells by fluorescence polarization assay
# T3 sequence (P06401 whole entry): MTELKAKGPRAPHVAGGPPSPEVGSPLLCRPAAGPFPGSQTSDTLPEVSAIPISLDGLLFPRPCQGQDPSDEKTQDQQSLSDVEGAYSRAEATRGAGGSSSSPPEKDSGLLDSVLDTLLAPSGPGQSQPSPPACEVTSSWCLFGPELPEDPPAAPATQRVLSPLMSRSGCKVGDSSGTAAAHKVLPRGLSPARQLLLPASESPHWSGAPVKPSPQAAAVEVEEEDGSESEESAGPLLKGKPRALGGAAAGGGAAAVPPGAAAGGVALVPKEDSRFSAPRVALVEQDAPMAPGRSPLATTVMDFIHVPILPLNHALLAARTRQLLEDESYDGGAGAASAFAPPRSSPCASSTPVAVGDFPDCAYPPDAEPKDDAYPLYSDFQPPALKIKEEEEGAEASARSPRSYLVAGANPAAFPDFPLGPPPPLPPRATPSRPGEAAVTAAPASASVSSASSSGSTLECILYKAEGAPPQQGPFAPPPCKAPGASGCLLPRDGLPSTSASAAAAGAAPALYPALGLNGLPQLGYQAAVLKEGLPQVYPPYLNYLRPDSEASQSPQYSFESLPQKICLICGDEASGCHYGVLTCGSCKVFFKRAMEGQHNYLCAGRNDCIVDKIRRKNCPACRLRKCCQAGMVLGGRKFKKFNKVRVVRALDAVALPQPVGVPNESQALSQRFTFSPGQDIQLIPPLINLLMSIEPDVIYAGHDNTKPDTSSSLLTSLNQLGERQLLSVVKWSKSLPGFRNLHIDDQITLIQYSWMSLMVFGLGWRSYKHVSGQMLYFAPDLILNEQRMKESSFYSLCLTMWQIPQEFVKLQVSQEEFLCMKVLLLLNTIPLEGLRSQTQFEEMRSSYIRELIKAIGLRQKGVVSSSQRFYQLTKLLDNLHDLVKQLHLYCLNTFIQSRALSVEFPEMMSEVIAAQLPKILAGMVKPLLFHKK
# Summary of the method: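 Fluorescence polarization competition assays with recombinant human receptors in lysates of baculovirus-infected insect cells. Reactions contained 1% DMSO and ran 1 h at room temperature.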
# [18] = biological target: T4, Androgen receptor (Homo sapiens) (UniProt P10275); test: Displacement of [3H]-testosterone from human recombinant androgen receptor expressed in baculovirus infected insect cells at 1100 nM
# T4 sequence (whole entry): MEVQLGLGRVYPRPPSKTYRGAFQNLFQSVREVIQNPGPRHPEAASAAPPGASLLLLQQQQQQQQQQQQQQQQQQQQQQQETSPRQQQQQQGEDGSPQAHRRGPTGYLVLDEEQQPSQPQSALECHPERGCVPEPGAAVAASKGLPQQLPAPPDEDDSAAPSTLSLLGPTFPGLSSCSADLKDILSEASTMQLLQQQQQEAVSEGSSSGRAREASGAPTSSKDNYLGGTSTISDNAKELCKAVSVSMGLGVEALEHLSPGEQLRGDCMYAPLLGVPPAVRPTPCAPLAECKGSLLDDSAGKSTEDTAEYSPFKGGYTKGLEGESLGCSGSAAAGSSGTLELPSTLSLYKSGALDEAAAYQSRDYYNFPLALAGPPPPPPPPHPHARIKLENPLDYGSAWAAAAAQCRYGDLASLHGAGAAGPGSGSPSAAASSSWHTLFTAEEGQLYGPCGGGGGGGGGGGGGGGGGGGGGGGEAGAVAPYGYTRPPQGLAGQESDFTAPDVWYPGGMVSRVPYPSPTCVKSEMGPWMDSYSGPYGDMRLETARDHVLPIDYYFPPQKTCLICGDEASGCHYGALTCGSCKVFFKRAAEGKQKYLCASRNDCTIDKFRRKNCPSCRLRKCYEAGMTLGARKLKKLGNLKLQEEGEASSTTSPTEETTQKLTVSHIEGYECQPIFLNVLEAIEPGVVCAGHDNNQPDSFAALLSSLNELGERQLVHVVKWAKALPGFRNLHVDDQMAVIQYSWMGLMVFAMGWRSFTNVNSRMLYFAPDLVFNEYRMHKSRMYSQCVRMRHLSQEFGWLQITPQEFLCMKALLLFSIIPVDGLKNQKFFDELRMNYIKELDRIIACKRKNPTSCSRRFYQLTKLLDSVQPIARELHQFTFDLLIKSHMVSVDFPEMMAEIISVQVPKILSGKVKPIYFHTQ
# Summary of the method: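 Competition of test compound at a single concentration against 10 nM ³H-testosterone for binding to recombinant human AR in lysates of baculovirus-infected cells. Dihydrotestosterone at 2 µM served as the positive control. Results are expressed as % of control.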
# Glucocorticoid receptor [19] = biological target: T1, Glucocorticoid receptor; test: Agonist activity at glucocorticoid receptor in HFF assessed as inhibition of IL1-induced IL-6 production after 18 to 24 hrs; type: functional
EC50 (Glucocorticoid receptor [15]) [nM],Efficacy [16] [%],IC50 (Glucocorticoid receptor [17]) [nM],IC50 (Progesterone receptor) [nM],Activity [18],IC50 (Glucocorticoid receptor [19]) [nM],Structure (SMILES),inhibition in vivo at 10 mg/kg (Mus musculus [1]) [%],inhibition in vivo at 30 mg/kg (Mus musculus [2]) [%],Activity (Mus musculus [3]) [%],Activity (Mus musculus [4]) [%],Activity (Mus musculus [5]) [%],Activity (Mus musculus [6]) [%],Activity (Mus musculus [7]) [%],Activity (Mus musculus [8]) [%],Activity (Mus musculus [9]) [%],Activity (Mus musculus [10]) [%],Activity (Mus musculus [11]) [%],Activity (Mus musculus [12]) [%],inhibition in vivo at 10 mg/kg (Mus musculus [13]) [%],inhibition in vivo at 3 mg/kg (Mus musculus [14]) [%]
–,–,–,–,–,–,C[C@]12C=CC(=O)C=C1CC[C@@H]1[C@@H]2[C@@H](O)C[C@@]2(C)[C@H]1CC[C@]2(O)C(=O)CO [PREDNISOLONE],84,80,1.1,9,36,70,-11,55,8,25,37,190,62,42
23,93,22,290,inactive,7,COc1ccc(F)cc1C(C)(C)CC(O)(Cc1cc2ccccc2[nH]1)C(F)(F)F (racemic),–,–,–,–,–,–,–,–,–,–,–,–,–,–
